Rad51 HR inh: human RAD51 strand exchange inhibitors, primary screen, biochemical, fluorescence; hRad51 DNA strand exchange, fluorescence dequenching; 0.085% of 200,000 active; inhibition, % at 10 µM; AID 1385, 2008; DNA repair protein RAD51 homolog 1 (Homo sapiens), Q06609;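 active means inhibition above 40% at the single screening dose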;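 further: 0% = DMSO control wells and 100% = blanks with heterologous ssDNA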
Target sequence (Q06609 whole entry, looked up): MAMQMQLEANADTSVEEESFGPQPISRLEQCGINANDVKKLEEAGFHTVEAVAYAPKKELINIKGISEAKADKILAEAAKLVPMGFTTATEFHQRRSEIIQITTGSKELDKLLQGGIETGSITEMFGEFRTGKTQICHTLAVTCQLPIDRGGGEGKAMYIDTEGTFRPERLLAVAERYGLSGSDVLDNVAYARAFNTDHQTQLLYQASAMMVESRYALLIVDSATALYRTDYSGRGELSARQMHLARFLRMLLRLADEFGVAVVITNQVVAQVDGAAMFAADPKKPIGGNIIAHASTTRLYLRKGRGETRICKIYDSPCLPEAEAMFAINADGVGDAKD
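Material: human Rad51–ssDNA filaments; Probe or stimulus: labelled 47-mer dsDNA for strand exchange; Doses: single 10 µM dose; Incubation: 37 °C 15-min filament assembly, 30-min compound preincubation, 15-min exchange; Technique: FRET fluorescence dequenching, excitation 485 nm, emission 520 nm; Measure: Fluorescence-based percent inhibition, control- and blank-normalised; Benchmarks: plate control and blank wells.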
CHOP inhibitor: inhibitors of CHOP promoter induction, primary screen, cell-based, unfolded protein response, luciferase reporter. CHO-K1 CHOP-promoter luciferase, tunicamycin-induced, 15-18 h. inhibition, % at 10 µM. 3.8% of 220,000 active;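 active means compounds that reduced the stress-induced luciferase reporter signal by more than about 70% of percent inhibition, limit read from the data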;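 further: 0% = tunicamycin plus vehicle and 100% = wells without tunicamycin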
Arbovirus inh: antivirals against arbovirus infection, primary screen, cell-based, full library, 10K replicate subset; inhibition, % at 10 µM; 0.37% of 200,000 active; AID 1251, 2008; arbovirus infection cell-based antiviral screen; in the data active means inhibition above about 30%
PKD1 kinase inh: inhibitors of human PKD1 kinase, biochemical, fluorescence polarization; Serine/threonine-protein kinase D1 (Homo sapiens), Q15139; PKD1 kinase fluorescence polarization assay; inhibition, % (test concentration not listed); 0.056% of 200,000 active; AID 797, 2007
L major viab: Leishmania major promastigote growth inhibition, primary screen; inhibition, % at 10 µM; AID 1063, 2008; 9% of 200,000 active; Leishmania major promastigotes, resazurin fluorescence viability;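 further: promastigotes grown with compound for 44 hours at 28 °C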
Wee1 degr inh: Wee1 degradation inhibitors, primary screen, cell-based, HeLa, Wee1K328M-luciferase, luminescence | Wee1-like protein kinase (Homo sapiens), P30291 | HeLa Luc-Wee1K328M stability; 100% = proteasome inhibitor MG132 effect | reporter increase, % at 5 µM | 1.2% of 220,000 active;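 active means activation above the mean of all tested compounds plus 3 SD, set per screening run, cut at about 8.8% in these data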;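 further: cells exposed to compound for 20 h before luminescence read; 0% = DMSO alone and 100% = MG132 at 30 µM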
Active calls of the source: *; i = inactive; · = not tested or not shown. This is a sample that favours compounds with a hit; in the whole collection about 12% have one here. Unless noted, no stated cut-off is given here; in the data, active means inhibition above about 50%; inactive means the rest.

SMILES | Rad51 HR inh | CHOP inhibitor | Arbovirus inh | PKD1 kinase inh | L major viab | Wee1 degr inh
Cn1c(=O)c(=O)n(C)c2cc(S(=O)(=O)N3CC(=O)N(CCc4ccccc4)C(=O)C3)ccc21 | -26 | 2 | · | · | · | 0
Cn1c(Cl)c(C(=O)Nc2ccccc2)c2ccccc21 | -1 | -7 | -2 | -2 | -1 | 0
Cc1cc(C)n(-c2ccccc2C#N)n1 | 1 | -12 | · | · | · | 8
C#CCN(C)CC/C=C1\c2ccccc2CSc2ccccc21 | 0 | 29 | -5 | -8 | 65* | 0
COc1ccc(S(=O)(=O)Nc2cccnc2)cc1 | 1 | 19 | · | · | · | -1
O=C(Cn1nnc2ccccc21)c1ccc(Cl)cc1 | -5 | 16 | · | · | · | 3
CC(C)OC(=O)/C(=C\c1cccc2ccccc12)NC(=O)c1ccccc1 | · | 30 | 6 | -10 | 91* | 6
O=C(CSc1nnc(-c2ccc(F)cc2)o1)Nc1ccc(S(=O)(=O)N2CCCCCC2)cc1 | 7 | 84* | -5 | 0 | -2 | 1
CO/N=C(/CS(=O)(=O)c1ccc(C)cc1)c1ccc(OC)cc1 | 1 | -11 | -8 | -3 | 80* | 2
CC(O)CNCc1ccccc1C(F)(F)F (stereo unspecified) | · | 14 | 4 | -4 | -10 | -1
Cc1cc(N2CCN(Cc3nc(-c4ccc(Cl)cc4)oc3C)CC2)cc(C)n1 | 10 | 21 | · | · | · | -2
CNC(=O)C1Cc2ccccc2CN1S(=O)(=O)c1cccs1 (stereo unspecified) | 6 | 6 | 3 | -9 | 68* | 5
Cc1nn(CCO)c(N)c1C1(O)C(=O)Nc2c(Cl)cc(Cl)cc21 (stereo unspecified) | -2 | 22 | -4 | -8 | 2 | 2
Cc1ccc(C)c(-n2nnnc2SCC(=O)c2ccc3c(c2)NC(=O)CO3)c1 | -2 | 81* | -2 | -9 | -7 | 2
COc1ccc(C(O)C(CN2CCOCC2)c2ccccc2)cc1F (stereo unspecified) | -5 | 5 | 7 | -9 | 86* | 3
c1ccc2c(Nc3ccc4c(c3)OCCO4)c3c(nc2c1)CCC3 | 14 | 23 | -5 | -2 | 88* | -1
ON/C=N/C(=S)Nc1ncc(C(F)(F)F)cc1Cl | -4 | 23 | 3 | -1 | 90* | 7
Cc1ccc(Cl)cc1NC(=O)COC(=O)c1ccc(COc2ccc3c(C)cc(=O)oc3c2)cc1 | -8 | 17 | 6 | -2 | 55* | -1
CC(C)C(=O)N1CCN(C2=NS(=O)(=O)c3ccccc32)CC1 | 0 | -23 | 0 | -1 | -6 | -1
Nc1ccc(C(=O)Nc2nc3ccccc3s2)cc1 | 1 | 18 | -7 | -6 | -1 | 8.9*
Cc1cc(Br)ccc1NC(=O)CN1C(=O)CCC1=O | -5 | 17 | 13 | 0 | 1 | -3
O=C(Cc1ccccc1)Nc1cccc([N+](=O)[O-])c1 | 9 | 6 | -3 | 0 | 8 | 1
Clc1ccc2c(c1)C(N1CCNCC1)Cc1ccccc1S2 (stereo unspecified) | · | 79* | -38 | 9 | 100* | 3
O=[N+]([O-])c1ccc(OCC(O)CNC2CCCC2)cc1 (stereo unspecified) | · | 8 | · | · | · | -2
CC1Cc2ccccc2N1C(=O)CN1CCC(n2nnc3cc(C(F)(F)F)ccc32)CC1 (stereo unspecified) | 0 | 41 | -7 | -5 | 95* | 3
SMILES | Rad51 HR inh | CHOP inhibitor | Arbovirus inh | PKD1 kinase inh | L major viab | Wee1 degr inh
Cc1ncc(CO)c(/C=N/NC(=O)c2cc3c(s2)CCCC3)c1O | -24 | 58 | -23 | 2 | 98* | 0
CN(C)c1ccc(/C=C/c2cccc[n+]2[O-])cc1 | · | -6 | · | · | · | 9.9*
O=C(Nc1n[nH]c(C(F)(F)F)n1)C1CC1 | -11 | -4 | -2 | -8 | -3 | 0
CCN(CC)CCCNC(=O)c1cc2c(-c3ccc(Cl)cc3)nn(C)c2s1 | -4 | 2 | -27 | -9 | 100* | -1
CCCn1nnc(NC(=O)c2ccc(-c3cccc(Cl)c3)o2)n1 | 1 | -8 | -18 | -5 | 77* | 2
OCC1(CCOc2ccccc2)CCN(CC2=Cc3cc(Cl)ccc3OC2)CC1 | -3 | 49 | -35 | -5 | 94* | 0
N=c1oc2ccc3ccccc3c2cc1C(N)=S | 0 | 55 | -7 | -6 | 1 | 1
COc1ccc(N=Nc2nc3cc(Br)c(Br)cc3n2C)c(OC)c1 | -297 | 27 | -33 | 28 | 34 | -2
Cc1ccccc1N=Cc1cc2c(cc1O)OC(N)=C(C#N)C2c1ccccc1 (stereo unspecified) | i | 89* | -10 | -5 | 12 | 0
Cc1cccc(-c2noc(CN(C(=O)/C=C/c3ccccc3Cl)C(C)C)n2)c1 | 13 | 45 | -6 | -2 | -3 | -1
CSc1nnc2ccc(-c3cccs3)nn12 | 15 | 29 | -10 | -7 | 1 | 2
COc1ccc(Nc2ccc(N3C(=O)CC(C)C3=O)cc2[N+](=O)[O-])cc1OC (stereo unspecified) | 17 | -12 | 1 | 1 | -7 | 1
O=C(N/N=C/c1ccc([N+](=O)[O-])s1)c1ccccc1 | 3 | -11 | -17 | -6 | 100* | -2
CSc1ccccc1C(=O)NCCOc1cccc(C)c1 | -1 | 11 | -4 | 4 | -8 | -2
O=C(Nc1ccccc1)C1=C[C@H](C2CCCCC2)C[C@H](OCc2ccc(CO)cc2)O1 | 1 | 11 | -17 | 5 | 38 | 1
COc1ccc(N2CCN(C(=O)CSc3ccccc3N)CC2)cc1 | 1 | 7 | -2 | -14 | 63* | 3
CCC(C)NCCOCCOc1ccc(Cl)c(C)c1C (stereo unspecified) | 0 | -4 | -38 | -4 | 98* | -1
CCc1ccc(-c2cn3nc(C)c(C)nc3n2)cc1 | -3 | 92* | 3 | -5 | -7 | -3
Cn1c(CNc2nc3ccccc3n2C)nc2ccccc21 | -2 | 0 | 5 | 6 | 50* | 4
N#C/C(=C\c1ccc(OCc2cccc(C(=O)O)c2)cc1)C(=O)NCc1ccco1 | 5 | -21 | · | · | · | 9.2*
COc1ccc([N+](=O)[O-])cc1NC(=O)CCSCCc1ccccn1 | · | 5 | 2 | -4 | 16 | 1
Cc1ccc2cc(CCNS(=O)(=O)c3ccc(F)cc3)c(=O)[nH]c2c1C | · | 21 | 5 | -4 | 2 | 2
CCOC(=O)C1=C(c2ccccc2)OC(N)=C(C#N)C1c1ccc(Cl)s1 (stereo unspecified) | -5 | 78* | 8 | 3 | 11 | -1
Cc1nnc(NC(=O)c2ccccc2Oc2ccccc2)s1 | 6 | 8 | 8 | -9 | -2 | 2
